Assay results published in PMC5699463 (Journal of the American Chemical Society, 2017).
Converted amounts (≈) assume the structure as drawn.

Assays:
[1] = system: Lipid II pool levels in S. aureus; assay: Assay to detect Lipid II abundance after antibiotic treatment; type: cell-based, Staphylococcus aureus; conditions: S. aureus cultures treated for ten minutes
How it was run: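 S. aureus cultures were exposed for 10 min to test compound or to peptidoglycan-synthesis inhibitor controls that either deplete or accumulate Lipid II. Lipid II was then extracted and labelled with biotin-d-Lys to measure its pool level.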

[2] = system: wildtype B. subtilis; assay: Disk diffusion assay against wildtype B. subtilis; type: cell-based, Bacillus subtilis
[3] = system: B. subtilis strain KS002 (TagGH replaced with S. aureus TarGH); assay: Disk diffusion assay against B. subtilis strain KS002 expressing S. aureus TarGH; type: cell-based, Bacillus subtilis; conditions: strain expressing the S. aureus transporter
[4] = system: B. subtilis; assay: Growth inhibition of B. subtilis; type: cell-based, Bacillus subtilis
[5] = system: S. aureus ΔtarO knockout strain; assay: Counterscreen: growth inhibition of WTA null; type: cell-based, Staphylococcus aureus
How it was run: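 Library compounds were screened in duplicate at ~15 µM final against wildtype S. aureus Newman. In parallel they were counterscreened against the WTA-null ΔtarO strain to find growth inhibition that is suppressed when WTA is absent. Growth was read as OD600 and averaged over the duplicates.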

[6] = target: TarGH (Staphylococcus aureus, UniProt Q2G2X5); assay: ATPase activity of reconstituted TarGH in proteoliposomes; type: biochemical; conditions: 1.0 µM compound; compared with TarH E169Q mutant
[7] = system: wildtype S. aureus (Newman); assay: Growth inhibition; type: cell-based, Staphylococcus aureus

Molecule | effect on Lipid II pool levels [1] | zone of inhibition [2] | zone of inhibition [3] | growth inhibition of B. subtilis [4] | activity against the ΔtarO strain [5] | ATPase activity of the WT transporter in the presence of compound [6] | minimum inhibitory concentration (MIC) [7] | MIC relative to that of targocil ([7]; compared with targocil)
bacitracin | depleted Lipid II | – | – | – | – | – | – | –
CCN(CC)c1nc2c(S(=O)(=O)c3ccc(Cl)cc3)nnn2c2cc(OC)c(OC)cc12 [targocil] | depleted Lipid II | – | – | – | – | – | – | –
Cc1c(CC(=O)N2CCC[C@H]2C(=O)O)c(=O)oc2c(C)c3occ(-c4ccc(Cl)cc4)c3cc12 [Compound 2] | depleted Lipid II | did not show a zone of inhibition | dose-dependent inhibition zone | did not inhibit growth | no activity | comparable to that of a TarGH mutant containing a mutation that impairs ATP hydrolysis | 0.125 µg/mL (≈ 0.26 µM) | eight-fold lower
